Values after ≈ are worked out from the molar mass of the structure shown.
How the values were obtained:
Streptococcus pneumoniae [1] = assay: Antimicrobial activity against Streptococcus pneumoniae expressing MetRS2 gene; assay type: functional
Staphylococcus aureus [2] = assay: Antimicrobial activity against Staphylococcus aureus expressing MetRS G54A A64P mutant; assay type: functional
Staphylococcus aureus [3] = assay: Antimicrobial activity against Staphylococcus aureus expressing MetRS I57N G54S mutant; assay type: functional
Staphylococcus aureus [4] = assay: Antimicrobial activity against Staphylococcus aureus expressing MetRS I57N I238F mutant; assay type: functional
[5] = Inhibition of Staphylococcus aureus MetRS
Procedure, shortened: (§1)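 tRNA aminoacylation with scintillation proximity detection. Purified MetRS in 40 mM Tris-HCl pH 8.0, 10 mM Mg acetate, 2.5 mM ATP, 80 mM KCl, 2.5 mM DTT, BSA, [3H]methionine (7 μM Met), 1 μg/ml crude E. coli tRNA. Human enzymes had 0.2–0.6 mM spermine, and substrate, Mg and enzyme levels were optimized per ortholog. Inhibitor was a DMSO serial dilution, 1 μM to 0.05 nM (final), 8% DMSO final, 30 min at room temperature. Reactions were EDTA-stopped, and charged tRNA was captured on polylysine YSi beads at pH 2.0. IC50 came from a four-parameter logistic fit versus DMSO control.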

[6] = Inhibition of Streptococcus pneumoniae MetRS1; procedure, shortened: as §1
Methionine--tRNA ligase [7] = molecular target: Methionine--tRNA ligase (Staphylococcus aureus subsp. aureus MW2, UniProt Q8NY00, I57N/V242F); assay: Inhibition of Staphylococcus aureus MetRS I57N V242F mutant
Staphylococcus aureus [8] = assay: Antimicrobial activity against Staphylococcus aureus expressing MetRS G223C mutant; assay type: functional
Staphylococcus aureus [9] = assay: Antimicrobial activity against Staphylococcus aureus expressing MetRS L213W mutant; assay type: functional
Methionine--tRNA ligase [10] = molecular target: Methionine--tRNA ligase (Staphylococcus aureus subsp. aureus MW2, UniProt Q8NY00, G54S); assay: Inhibition of Staphylococcus aureus MetRS G54S mutant
Methionine--tRNA ligase [11] = molecular target: Methionine--tRNA ligase (Staphylococcus aureus subsp. aureus MW2, UniProt Q8NY00, L213W); assay: Inhibition of Staphylococcus aureus MetRS L213W mutant
Procedure, shortened: (§2)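 Purified recombinant S. aureus MetRS (mutant, expressed in E. coli) was tested by ATP:PPi exchange with [32P]PPi, using 125 mM methionine and 100 μM ATP so that the IC50 sits above enzyme concentration. Inhibitor was in DMSO (8% final), over 1 μM to 0.05 nM. A sigmoidal fit gave the IC50, and Ki = IC50/[(1+[Met]/KmMet)(1+KmATP/[ATP])], with KmMet taken at that ATP level.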

Staphylococcus aureus [12] = assay: Antimicrobial activity against Staphylococcus aureus expressing MetRS V108M mutant; assay type: functional
Haemophilus influenzae = assay: Antimicrobial activity against Haemophilus influenzae expressing MetRS gene; assay type: functional
Escherichia coli = assay: Antimicrobial activity against Escherichia coli expressing MetRS gene; assay type: functional
Staphylococcus aureus [13] = assay: Antimicrobial activity against Staphylococcus aureus expressing MetRS I57N V242F mutant; assay type: functional
Staphylococcus aureus [14] = assay: Antimicrobial activity against Staphylococcus aureus expressing MetRS A247E mutant; assay type: functional
Methionine--tRNA ligase [15] = molecular target: Methionine--tRNA ligase (Staphylococcus aureus subsp. aureus MW2, UniProt Q8NY00, A247E/I57N); assay: Inhibition of Staphylococcus aureus MetRS I57N A247E mutant
Staphylococcus aureus [16] = assay: Antimicrobial activity against Staphylococcus aureus expressing MetRS gene; assay type: functional
Methionine--tRNA ligase [17] = molecular target: Methionine--tRNA ligase (Staphylococcus aureus subsp. aureus MW2, UniProt Q8NY00, A64P/G54A); assay: Inhibition of Staphylococcus aureus MetRS G54A A64P mutant
Methionine--tRNA ligase [18] = molecular target: Methionine--tRNA ligase (Staphylococcus aureus subsp. aureus MW2, UniProt Q8NY00, G54S/I57N); assay: Inhibition of Staphylococcus aureus MetRS I57N G54S mutant
[19] = Cytotoxicity against rat H42E cells by MTT assay; assay type: cell-based
Methionine--tRNA ligase [20] = molecular target: Methionine--tRNA ligase (Staphylococcus aureus subsp. aureus MW2, UniProt Q8NY00, I57N); assay: Inhibition of Staphylococcus aureus MetRS I57N mutant; procedure, shortened: as §2
Staphylococcus aureus [21] = assay: Antimicrobial activity against Staphylococcus aureus expressing MetRS I57N mutant; assay type: functional
[22] = Inhibition of human mitochondrial MetRS; procedure, shortened: as §1
Staphylococcus aureus [23] = assay: Antimicrobial activity against Staphylococcus aureus expressing MetRS I57N A247E mutant; assay type: functional
A549 = assay: Cytotoxicity against human A549 cells by MTT assay; assay type: cell-based
Methionine--tRNA ligase [24] = molecular target: Methionine--tRNA ligase (Staphylococcus aureus subsp. aureus MW2, UniProt Q8NY00, V108M); assay: Inhibition of Staphylococcus aureus MetRS V108M mutant; procedure, shortened: as §2
Streptococcus pneumoniae [25] = assay: Antimicrobial activity against Streptococcus pneumoniae expressing MetRS1 gene; assay type: functional
Staphylococcus aureus [26] = assay: Antimicrobial activity against Staphylococcus aureus expressing MetRS G54S mutant; assay type: functional
Methionine--tRNA ligase [27] = molecular target: Methionine--tRNA ligase (Staphylococcus aureus subsp. aureus MW2, UniProt Q8NY00, I238F/I57N); assay: Inhibition of Staphylococcus aureus MetRS I57N I238F mutant
Methionine--tRNA ligase [28] = molecular target: Methionine--tRNA ligase (Staphylococcus aureus subsp. aureus MW2, UniProt Q8NY00, G223C); assay: Inhibition of Staphylococcus aureus MetRS G223C mutant; procedure, shortened: as §2
[29] = Inhibition of Escherichia coli MetRS; procedure, shortened: as §1
[30] = Inhibition of human cytoplasmic MetRS; procedure, shortened: as §1
Methionine--tRNA ligase [31] = molecular target: Methionine--tRNA ligase (Staphylococcus aureus subsp. aureus MW2, UniProt Q8NY00, A247E); assay: Inhibition of Staphylococcus aureus MetRS A247E mutant; procedure, shortened: as §2
Methionine--tRNA ligase [32] = molecular target: T1, Methionine--tRNA ligase (Haemophilus influenzae (strain ATCC 51907 / DSM 11121 / KW20 / Rd), UniProt P43828); assay: Inhibition of Haemophilus influenzae MetRS; procedure, shortened: as §1
T1 sequence (P43828 whole entry): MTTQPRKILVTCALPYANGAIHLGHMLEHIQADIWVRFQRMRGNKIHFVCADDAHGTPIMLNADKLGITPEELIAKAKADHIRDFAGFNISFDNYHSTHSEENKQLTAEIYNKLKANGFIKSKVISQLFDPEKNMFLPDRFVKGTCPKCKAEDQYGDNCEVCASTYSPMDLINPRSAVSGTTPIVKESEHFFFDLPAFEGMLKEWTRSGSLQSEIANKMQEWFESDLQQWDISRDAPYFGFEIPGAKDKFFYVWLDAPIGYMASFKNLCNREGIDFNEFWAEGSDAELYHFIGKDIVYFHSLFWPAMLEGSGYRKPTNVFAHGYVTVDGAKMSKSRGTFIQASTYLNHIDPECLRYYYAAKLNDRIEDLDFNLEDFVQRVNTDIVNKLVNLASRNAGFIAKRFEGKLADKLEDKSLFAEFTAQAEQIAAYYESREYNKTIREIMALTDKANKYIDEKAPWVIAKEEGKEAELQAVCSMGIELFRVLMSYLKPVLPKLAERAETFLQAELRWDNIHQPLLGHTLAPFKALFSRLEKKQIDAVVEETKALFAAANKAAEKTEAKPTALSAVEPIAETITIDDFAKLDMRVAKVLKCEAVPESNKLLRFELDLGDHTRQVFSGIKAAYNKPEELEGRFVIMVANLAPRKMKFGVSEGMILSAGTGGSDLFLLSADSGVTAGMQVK

[33] = Inhibition of Streptococcus pneumoniae MetRS2; procedure, shortened: as §1

**Q.** Which MIC (Streptococcus pneumoniae [1]) does the source give for `C=C(F)c1sc(CNCCCNc2cc(=O)c3ccccc3[nH]2)c(C)c1Br` [BEDEROCIN] here?
**A.** 32 µg/mL (≈ 71.1 µM)

**Q.** What about the MIC (Staphylococcus aureus [2]) of the same compound?
**A.** 32 µg/mL (≈ 71.1 µM)

**Q.** What about the MIC (Staphylococcus aureus [3]) of the same compound?
**A.** 32 µg/mL (≈ 71.1 µM)

**Q.** And the MIC (Staphylococcus aureus [4])?
**A.** 32 µg/mL (≈ 71.1 µM)

**Q.** And the Ki [5]?
**A.** 0.01 nM

**Q.** And the Ki [6]?
**A.** 0.055 nM

**Q.** What about the Ki (Methionine--tRNA ligase [7]) of the same compound?
**A.** 15 nM

**Q.** And the MIC (Staphylococcus aureus [8])?
**A.** 8 µg/mL (≈ 17.8 µM)

**Q.** What about the MIC (Staphylococcus aureus [9]) of the same compound?
**A.** 2 µg/mL (≈ 4.44 µM)

**Q.** And the Ki (Methionine--tRNA ligase [10])?
**A.** 85 nM

**Q.** And the Ki (Methionine--tRNA ligase [11])?
**A.** 0.04 nM

**Q.** What about the MIC (Staphylococcus aureus [12]) of the same compound?
**A.** 8 µg/mL (≈ 17.8 µM)

**Q.** What about the MIC (Haemophilus influenzae) of the same compound?
**A.** > 64 µg/mL

**Q.** What about the MIC (Escherichia coli) of the same compound?
**A.** 16 µg/mL (≈ 35.5 µM)

**Q.** What about the MIC (Staphylococcus aureus [13]) of the same compound?
**A.** 32 µg/mL (≈ 71.1 µM)

**Q.** What about the MIC (Staphylococcus aureus [14]) of the same compound?
**A.** 4 µg/mL (≈ 8.88 µM)

**Q.** And the Ki (Methionine--tRNA ligase [15])?
**A.** 60 nM

**Q.** And the MIC (Staphylococcus aureus [16])?
**A.** 0.12 µg/mL (≈ 0.266 µM)

**Q.** What about the Ki (Methionine--tRNA ligase [17]) of the same compound?
**A.** 1900 nM

**Q.** And the Ki (Methionine--tRNA ligase [18])?
**A.** 900 nM

**Q.** What about the IC50 [19] of the same compound?
**A.** > 20000 nM

**Q.** What about the Ki (Methionine--tRNA ligase [20]) of the same compound?
**A.** 0.08 nM

**Q.** What about the MIC (Staphylococcus aureus [21]) of the same compound?
**A.** 8 µg/mL (≈ 17.8 µM)

**Q.** What about the Ki [22] of the same compound?
**A.** 23 nM

**Q.** What about the MIC (Staphylococcus aureus [23]) of the same compound?
**A.** 32 µg/mL (≈ 71.1 µM)

**Q.** And the IC50 (A549)?
**A.** > 20000 nM

**Q.** What about the Ki (Methionine--tRNA ligase [24]) of the same compound?
**A.** 0.11 nM

**Q.** And the MIC (Streptococcus pneumoniae [25])?
**A.** 0.12 µg/mL (≈ 0.266 µM)

**Q.** And the MIC (Staphylococcus aureus [26])?
**A.** 16 µg/mL (≈ 35.5 µM)

**Q.** What about the Ki (Methionine--tRNA ligase [27]) of the same compound?
**A.** 350 nM

**Q.** What about the Ki (Methionine--tRNA ligase [28]) of the same compound?
**A.** 0.51 nM

**Q.** And the Ki [29]?
**A.** 10 nM

**Q.** What about the Ki [30] of the same compound?
**A.** > 20000 nM

**Q.** What about the Ki (Methionine--tRNA ligase [31]) of the same compound?
**A.** 0.06 nM

**Q.** What about the Ki (Methionine--tRNA ligase [32]) of the same compound?
**A.** 225 nM

**Q.** What about the Ki [33] of the same compound?
**A.** > 5000 nM
